The record followed here is ChEMBL document CHEMBL4190282, “The Conjugated Double Bond of Coniferyl Aldehyde Is Essential for Heat Shock Factor 1 Mediated Cytotoprotection” (J Nat Prod, 2017).

SMILES strings stand for the structures. Active and inactive are the calls of the source. No cut-off for these calls is given here.

Assay [1] has as its target T1, Heat shock factor protein 1 (Homo sapiens) (UniProt Q00613).
T1 sequence (whole entry): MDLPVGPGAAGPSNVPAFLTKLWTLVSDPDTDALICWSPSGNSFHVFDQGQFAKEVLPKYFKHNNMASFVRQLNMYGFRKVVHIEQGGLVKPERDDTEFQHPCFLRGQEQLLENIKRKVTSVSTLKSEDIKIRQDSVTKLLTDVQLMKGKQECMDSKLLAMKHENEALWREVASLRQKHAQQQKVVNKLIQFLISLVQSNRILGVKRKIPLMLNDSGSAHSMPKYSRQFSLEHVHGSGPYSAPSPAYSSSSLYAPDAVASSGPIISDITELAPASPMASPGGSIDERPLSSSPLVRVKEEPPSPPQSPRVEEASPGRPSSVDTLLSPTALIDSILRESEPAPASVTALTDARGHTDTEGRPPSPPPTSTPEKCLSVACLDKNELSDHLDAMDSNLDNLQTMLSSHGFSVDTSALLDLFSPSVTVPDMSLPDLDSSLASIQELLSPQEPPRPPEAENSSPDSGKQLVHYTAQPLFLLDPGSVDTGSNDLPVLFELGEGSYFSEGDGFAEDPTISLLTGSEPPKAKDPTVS
The assay is described as follows: Activation of HSF1 in human NCI-H460 cells assessed as upregulation of HSP25 protein levels at 10 to 30 uM after 12 hrs by Western blot analysis. The class given is cell-based. An outline of the steps:
(§1)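 NCI-H460 cells treated 12 h at 10 or 30 μM; HSF1, HSP27 and HSP70 detected by Western blot.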
Background: In western blotting, separated proteins are transferred to a membrane and probed.

The target of assay [2] is T1, Heat shock factor protein 1 (Homo sapiens). The assay is described as follows: Activation of HSF1 in human NCI-H460 cells assessed as upregulation of HSP70 protein levels at 10 to 30 uM after 12 hrs by Western blot analysis. The class given is cell-based. An outline of the steps: as §1
The target is the same in assay [3]. Nature of the assay: Activation of HSF1 in human L132 cells assessed as increase in HSP25 mRNA expression at 3 uM after 12 hrs by RT-PCR analysis. The format is cell-based. An outline of the steps: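 L132 human lung fibroblasts treated 12 h at 3 μM; hsp27 and hsp70 mRNA measured by RT-PCR under the same conditions as immunoblotting. Celastrol 1 μM positive control.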

The target is the same in assay [4]. The assay is described as follows: Activation of HSF1 in human L132 cells assessed as increase in HSP25 protein levels at 3 uM after 12 hrs by immunoblotting analysis. The format is cell-based. An outline of the steps:
(§2)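 L132 cells treated at 3 μM for 12 h, or at various doses for 12 h, or at 3 μM over a time course. Lysates resolved by SDS-PAGE, blotted to nitrocellulose, milk-blocked, primary antibodies 18 h at 4 °C, ECL detection. HSP27, HSP70 and Ser326-phospho-HSF1 bands normalized to loading control; ≥3 independent experiments; celastrol 1 μM positive control.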

The target is the same in assay [5]. Nature of the assay: Activation of HSF1 in human L132 cells assessed as increase in HSP70 protein levels at 3 uM after 12 hrs by immunoblotting analysis. The class given is cell-based. An outline of the steps: as §2
Assay [6] relates to MEF. Nature of the assay: Cytoprotective activity against cisplatin-induced caspase3 cleavage in HSF1 deficient MEF at 3 uM pretreated for 1 hr followed by cisplatin addition measured after 24 hrs by immunoblotting analysis. The class given is functional, cell-based. As to conditions: Mus musculus. An outline of the steps: (§3)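 HSF1+/+ or HSF1−/− MEFs in DMEM with heat-inactivated 10% FBS, nonessential amino acids, glutamine, HEPES, 37 °C, 5% CO2. 1 h pretreatment at 3 μM, then 0.5 μM paclitaxel or 20 μM cisplatin for 24 h, or 10 Gy 137Cs γ-rays (3.81 Gy/min) for 48 h. Cleaved PARP and caspase-3 immunoblotted; bands normalized to loading control, fold-change vs negative control, ≥3 independent experiments.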

In assay [7] the test system is MEF. The assay is described as follows: Cytoprotective activity against IR-induced caspase3 cleavage in HSF1 deficient MEF at 3 uM pretreated for 1 hr followed by 10 Gy irradiation measured after 48 hrs by immunoblotting analysis. The format is functional, cell-based. As to conditions: Mus musculus. An outline of the steps: as §3
Assay [8] concerns the target T2, Heat shock factor protein 1 (Mus musculus) (UniProt P38532).
T2 sequence (whole entry): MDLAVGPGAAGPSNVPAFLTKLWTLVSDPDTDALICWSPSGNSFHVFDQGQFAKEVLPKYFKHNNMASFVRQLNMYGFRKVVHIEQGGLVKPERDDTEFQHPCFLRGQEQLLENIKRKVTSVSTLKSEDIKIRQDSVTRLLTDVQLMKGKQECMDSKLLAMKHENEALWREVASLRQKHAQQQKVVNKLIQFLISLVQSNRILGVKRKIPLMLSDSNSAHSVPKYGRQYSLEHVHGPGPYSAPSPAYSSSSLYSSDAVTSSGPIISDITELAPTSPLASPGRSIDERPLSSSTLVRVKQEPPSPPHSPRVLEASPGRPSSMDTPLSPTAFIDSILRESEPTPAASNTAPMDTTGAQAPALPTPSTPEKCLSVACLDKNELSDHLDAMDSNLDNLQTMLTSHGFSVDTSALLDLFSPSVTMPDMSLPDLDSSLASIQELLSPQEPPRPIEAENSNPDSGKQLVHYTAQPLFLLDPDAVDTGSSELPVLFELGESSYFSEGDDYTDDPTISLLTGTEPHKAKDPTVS
Nature of the assay: Activation of HSF1 in MEF assessed as protection against paclitaxel-induced PARP cleavage at 3 uM pretreated for 1 hr followed by paclitaxel addition measured after 24 hrs by immunoblotting analysis. The format is cell-based. An outline of the steps: as §3

Assay [9] has as its target T2, Heat shock factor protein 1 (Mus musculus). The assay is described as follows: Activation of HSF1 in MEF assessed as protection against paclitaxel-induced caspase3 cleavage at 3 uM pretreated for 1 hr followed by paclitaxel addition measured after 24 hrs by immunoblotting analysis. The format is cell-based. An outline of the steps:
as §3

Assay [10] shares this target. Nature of the assay: Activation of HSF1 in MEF assessed as protection against cisplatin-induced PARP cleavage at 3 uM pretreated for 1 hr followed by cisplatin addition measured after 24 hrs by immunoblotting analysis. The class given is cell-based. An outline of the steps:
as §3

The target is the same in assay [11]. The assay is described as follows: Activation of HSF1 in MEF assessed as protection against IR-induced caspase3 cleavage at 3 uM pretreated for 1 hr followed by 10 Gy irradiation measured after 48 hrs by immunoblotting analysis. The format is cell-based. An outline of the steps:
as §3

For the next assay, the system named is Mus musculus. The assay is described as follows: Protection against IR-induced mortality in ICR mouse assessed as increase in mean survival days at 5 to 10 mg/kg, ip administered once before and three times after 7 Gy irradiation measured daily for 30 days. The class given is functional, organism-based. An outline of the steps:
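Female ICR mice (5–6 weeks, 25–30 g) given 7 Gy whole-body IR; dosed ip at 5 or 10 mg/kg once before and three times after IR, DMSO stock diluted in modified PBS. Survival days and radiation sickness signs checked twice daily; 10 mice per group.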

The target in assay [12] is T1, Heat shock factor protein 1 (Homo sapiens). Nature of the assay: Activation of HSF1 in human L132 cells assessed as increase in HSP70 protein levels at 3 uM after 6 to 24 hrs by immunoblotting analysis. The class given is cell-based. An outline of the steps:
as §2

The subject of a further assay is L132. Nature of the assay: Cytoprotective activity against IR-induced cell death in human L-132 cells at 3 uM pretreated for 1 hr followed by 10 Gy irradiation measured after 48 hrs by FACS analysis. The class given is functional, cell-based. An outline of the steps:
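L132 cells in RPMI with 10% FBS. 1 h pretreatment at 3 μM, then 0.5 μM paclitaxel or 20 μM cisplatin for 24 h, or 10 Gy γ-rays for 48 h. Cells trypsinized, washed, stained with propidium iodide and analysed by flow cytometry. Means ± SD of ≥3 independent experiments, fold-change vs negative control.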
A general note: In flow cytometry, cells or beads pass a laser one at a time.

`COc1cc(/C=C/CO)ccc1O` [CONIFERYL ALCOHOL]: the outcome in [1], in assay [2], in assay [3], in [4], in [5] and in assay [8] was Active. Further, the outcome (in [9]; in assay [10]; in [11]; with Mus musculus; in [12]; with L132) was Active. For the same compound, the outcome in the assay on MEF [6] and in the assay with MEF [7] was inactive.
Take `COc1cc(/C=C/C=O)ccc1O` [CONIFERYL ALDEHYDE]: the outcome in assay [1], in assay [2], in assay [3], in assay [4], in assay [5] and in assay [8] was Active. The outcome (in [9]; in assay [10]; in assay [11]; in the assay on Mus musculus; in assay [12]; in the assay with L132) was Active. Further, the outcome in the assay on MEF [6] and in the assay with MEF [7] was inactive.
